Experiment: Toxicity liver stage against HepG2, at 10uM
Type: cell-based
Parameters: test concentration 10 uM, cell line HepG2-A16-CD81EGFP
Conditions: human, HepG2-A16-CD81EGFP cells; read-out: INHIBITION
How it was run: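 Uninfected HepG2-A16-CD81EGFP cells, 3 × 10^3 per well, 1536-well, plated on prespotted compound at 10 μM final, parasite-free screening media added to match infected plates; puromycin 10 μM positive, DMSO 0.5% negative; run in parallel with 48 h PbLuc assay at 37 °C, 5% CO2; viability by CellTiter-Glo luminescence, normalized to controls.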

Row | Compound | cytotoxicity at 10 µM
1 | CN1CCCCc2c1nc1c(c2N)CCCC1 | -0.675%
2 | N[C@@H](Cc1ccccc1)c1nnc(S(=O)(=O)Cc2ccccc2)o1 | 13.3%
3 | CN1C[C@H](O)[C@]2(CCN(Cc3ccc(F)c(F)c3)C2)S1(=O)=O | -1.42%
4 | COc1ccc(CC(=O)NCC(O)c2sccc2C)cc1OC (stereo not drawn) | 11.4%
5 | c1ccc2c(c1)CCN(c1nc(N3CCOCC3)c3nn[nH]c3n1)C2 | 11.6%
6 | O=C(c1ccsc1)N1CCc2nnc(COc3cncnc3)n2CC1 | 1.72%
7 | Cc1cccc(CN2C[C@@H]3OCCN(S(=O)(=O)N(C)C)[C@@H]3C2)n1 | 11.2%
8 | COC1COC2(CCN(C(=O)c3cscn3)CC2)C1 (stereo not drawn) | 6.13%
9 | CN(Cc1cccnc1)C1CC2(CCN(C(=O)c3ccnnc3)CC2)C1 | 5.41%
10 | COCCO[C@@H]1CCN(C(=O)c2ccnnc2)[C@H]1Cc1cnn(C)c1 | 7.6%
11 | COCCN1C[C@@H]2CN(c3ncc(F)cn3)C[C@@H]2C1=O | 9.49%
12 | O=C(O)c1nnn(-c2ccccc2)c1-c1ccncc1 | 2.33%
13 | COc1ccc(-c2cc3nn(CC(=O)NC(C)C)c(=O)n3c(C)n2)cc1 | 1.81%
14 | CN(C)CCNC(=O)c1sccc1N(C)S(=O)(=O)c1ccc(Cl)cc1 | 2.38%
15 | Cn1c(=O)c2c(n3ncnc13)NC(=O)CC2c1ccc(F)cc1 (stereo not drawn) | 5.64%
16 | Cc1cccc(NC(=O)C(C)Oc2ccc3c(c2)OCO3)n1 (stereo not drawn) | -9.25%
17 | COCCNC(=O)c1nnc2ccc(N3CCOCC3)cc2n1 | 10.8%
18 | CC(=O)c1c(C)nn(S(=O)(=O)c2ccc(F)cc2)c1C | 3.25%
19 | Cc1n[nH]c(C)c1CCC(=O)N1CCC(O)(CN2CCOCC2)C1 (stereo not drawn) | 3.38%
20 | CC1(C(N)=O)CCCN(c2cnccn2)C1 (stereo not drawn) | -17.8%
21 | NC(=O)CN1CCC2(CC1)C[C@@H](O)[C@H](c1ccccc1)NC2=O | -23%
22 | COCCN1CCN(Cc2cnc(C(C)C)nc2)CC1 | 10.6%

Row | Compound | cytotoxicity at 10 µM
23 | CC(C)C(=O)N1Cc2ccccc2CC2(CCCCN2C)C1 (stereo not drawn) | 9.15%
24 | O=C(CCn1cccn1)NCCOc1ncc(Cl)cc1Cl | -3.82%
25 | Cc1cc(NC(=O)N2CCN(C)CC2C)n(CCC#N)n1 (stereo not drawn) | 2.35%
26 | CC(CCc1ccc(F)c(F)c1)NS(=O)(=O)Cc1ccon1 (stereo not drawn) | -7.97%
27 | CCc1nc2n(n1)CC(NCc1nc3ccccc3nc1C)CC2 (stereo not drawn) | -141%
28 | Cc1nccn1-c1ccc(C(C)NCc2cccn2C)cc1 (stereo not drawn) | 8.61%
29 | Cc1cc(NC(=O)CCNC(C)(C)c2nc(C)c(C)s2)no1 | 11.7%
30 | Cc1nc2cc(=O)[nH]n2c(C)c1CC(=O)Nc1cn[nH]c1 | 6.13%
31 | O=S(=O)(Cc1ccccc1)c1nnc(N2CCCC2)s1 | -6.27%
32 | Cc1cc(C)cc(OCC(O)CN2CCN(c3nccs3)CC2)c1 (stereo not drawn) | -7.32%
33 | Cc1cnn(CC2CCCCN2CC(=O)N(C)Cc2ccc(C)o2)c1 (stereo not drawn) | 10.6%
34 | Cc1cn2c(n1)CCC(NC(=O)CCCOCc1ccccc1)C2 (stereo not drawn) | -3.55%
35 | CC1Cc2ccccc2N1Cc1occc1C(=O)NCC(=O)N(C)C (stereo not drawn) | 8.13%
36 | CSCC(CCO)NC(=O)Nc1ccc(Br)cc1 (stereo not drawn) | -12.2%
37 | CC(NCc1ccncc1)c1cc2c(cc1Br)OCCO2 (stereo not drawn) | -1.41%
38 | N#Cc1ccc(NCc2cccc(OCC3CCCO3)c2)nc1 (stereo not drawn) | 1.25%
39 | CC(c1nc(C2CC2)no1)N(C)Cc1cccc(F)c1 (stereo not drawn) | -5.43%
40 | CN(Cc1cccs1)c1nc2c(cnn2C(C)(C)C)c(=O)[nH]1 | 9.75%
41 | CC1CN(C)CCN1C(=O)c1cnc2onc(CC(C)(C)C)c2c1 (stereo not drawn) | -1.6%
42 | Cc1cccc(C2(C(=O)NS(=O)(=O)c3cnn(C)c3)CCCC2)c1 | -3.62%
43 | CC(NC(=O)c1cccs1)C(=O)NS(=O)(=O)Cc1ccc(C#N)cc1 (stereo not drawn) | 5.29%
44 | CN(Cc1cccs1)C(=O)c1ccc(=O)n(C)c1 | -13.2%

Row | Compound | cytotoxicity at 10 µM
45 | NC(=O)NC(CC(=O)NCCc1ccc(F)cc1)c1ccccc1 (stereo not drawn) | -2.39%
46 | CCCNC(=O)CSCc1ccc(S(=O)(=O)N(C)C)o1 | 9.8%
47 | Fc1ccc(OCCNC2CCN(Cc3ccccn3)CC2)c(F)c1 | -3.26%
48 | CCC(C(=O)Nc1ccc2c(C)n[nH]c2c1)N1CCCC1=O (stereo not drawn) | -48.9%
49 | Cc1ccc(C(NC(=O)Cc2nc3ncccn3n2)C2CC2)cc1 (stereo not drawn) | 5.06%
50 | CCCN(CCC)S(=O)(=O)N(C)Cc1ccncc1 | 12.2%
51 | Cc1oc(-c2ccsc2)nc1CNCCn1cccn1 | -3.36%
52 | Cc1nccn1Cc1cccc(CNC(=O)c2ccn(C)c(=O)c2)c1 | 5.82%
53 | CC(C)C(=O)Nc1ncn(Cc2cccc(Br)c2)n1 | -9.95%
54 | c1ccc(COC2CCN(c3cncc(-n4cccn4)n3)CC2)cc1 | -9.18%
55 | CC(c1ccc(Cl)cc1)N1CCN(CCNS(C)(=O)=O)CC1 (stereo not drawn) | -15.3%
56 | CCn1nnc2c1C(COCC(=O)N(C)C)CN(Cc1ccoc1)C2 (stereo not drawn) | -2.98%
57 | Cc1ccc(CN2CC[C@H]3CO[C@H](CN(C)C)[C@H]3C2)o1 | -114%
58 | COCC(=O)NC1CC2(CCN(CCN(C)C)CC2)c2ccccc21 (stereo not drawn) | -113%
59 | Cc1ccccc1C(=O)N1CCC2(CC1)CC(c1cnn(C)c1)CO2 (stereo not drawn) | -75%
60 | Cc1cc(C(=O)N2CC[C@H]3[C@@H]2CCC(=O)N3c2ccccc2)no1 | -113%
61 | CC(C)c1cc(C2CCN(C(=O)Cn3nc4ccccc4n3)CC2)[nH]n1 | 0.685%
62 | N[C@H]1CN(CCCOc2ccccc2)C[C@@H]1C1CC1 | 0.147%
63 | O=C1CCC(C(=O)N2CCOC(Cc3cccc4ccccc34)C2)=NN1 (stereo not drawn) | -3.86%
64 | O[C@H]1CCCC[C@@H]1N1CCN(CCCc2ccc3c(c2)OCO3)CC1 | -3.69%
65 | COCCCN1C(=O)CC[C@H]2CN(Cc3ccc4nonc4c3)CC[C@H]21 | 2.46%
66 | CC(=O)NCc1cc2n(n1)CCN(Cc1ccccc1OC(F)(F)F)C2 | -2.84%

Row | Compound | cytotoxicity at 10 µM
67 | c1ccc(C2CN(C3CC3)CC3(CCN(Cc4ncc[nH]4)CC3)C2)cc1 (stereo not drawn) | 7.31%
68 | CCc1cnc(NCCS(=O)(=O)CC(C)C)nc1 | -13%
69 | CC[C@H]1CN(C(=O)c2ccc(-n3cnnc3)nc2)CC[C@@]1(C)O | -11.9%
70 | Cc1ncc(CN2CCC3(CCCN(CC4CCC4)C3)C2)cn1 (stereo not drawn) | -6.7%
71 | CC(C)N1CCC(C(=O)N2CCc3c(nc(CC4CC4)[nH]c3=O)C2)CC1 | -4.92%
72 | Cc1cccc(CN2CCC(n3cc(CCO)nn3)CC2)c1C | 0.636%
73 | c1ccc(Cc2nc(CNC3CCC4(CCNCC4)CC3)no2)cc1 | -17%
74 | O=c1c2cccc(C(F)(F)F)c2ncn1C1CCNC1 (stereo not drawn) | -38.3%
75 | CNS(=O)(=O)c1ccc(CN2CCC(c3ccncc3)CC2)cc1 | 10%
76 | Cc1cc(C(=O)NCCCn2nccc2C2CC2)c(=O)[nH]c1C | 9%
77 | CC(C)(C)N1CC(C(=O)NCc2cn3cccnc3n2)CC1=O (stereo not drawn) | -0.591%
78 | CCOCCNCc1cc(O)c2cc(C)ccc2n1 | -2.04%
79 | COc1cc(NCC(c2ccccn2)N(C)C)ncn1 (stereo not drawn) | -57.4%
80 | Cc1cnc(C(=O)N[C@H]2CN(CCS(C)(=O)=O)C[C@@H]2C2CC2)cn1 | 17.6%
81 | c1cn(CCNc2nc(NC3CC3)nc3c2CCNCC3)nn1 | -52.8%
82 | CC(C)CN1CC(c2nc(-c3ccsc3)c[nH]2)CC1=O (stereo not drawn) | 6.65%
83 | COc1cccc(OC)c1C(C(=O)O)N(C)Cc1c(C)n[nH]c1C (stereo not drawn) | 2.14%
84 | CN(Cc1ccncn1)C(=O)C1(Oc2ccc(Cl)cc2)CCNCC1 | 18.5%
85 | Cc1cccc(OC2CCN(Cc3ncc[nH]3)CC2)c1 | -7.15%
86 | O[C@]12CCNC[C@H]1CN(c1nccc3ccccc13)CC2 | 12.3%
87 | CCNc1nc(C)c(C(=O)N2CCC(C(O)Cc3ccccc3)CC2)s1 (stereo not drawn) | 13.5%
88 | O=C(Cn1ccnc1)N1C[C@@H]2CC[C@H](Oc3ccccc3Cl)[C@@H]2C1 | 11.9%

Row | Compound | cytotoxicity at 10 µM
89 | O=C(CN1C=Nc2ccccc2S1(=O)=O)NCCc1cccs1 | -8.55%
90 | O=C(CN1CCOC(Cn2cccn2)C1)Nc1nccs1 (stereo not drawn) | 3.64%
91 | Cc1cc(CN2CCOC(CN(C)C)C2)no1 (stereo not drawn) | -0.759%
92 | Cc1nn(C)c(C)c1CC(=O)N1CCC(Nc2cccnn2)CC1 | -8.8%
93 | CN(C(=O)Cc1c[nH]c2ccccc12)C1CCN(c2ccccn2)CC1 | 9.36%
94 | CC(C)c1nc(CN(C)C2CCN(CCNS(C)(=O)=O)C2)no1 (stereo not drawn) | -8.48%
95 | CC1CCN(C(=O)[C@@H]2C[C@@H]3CCN(Cc4nccs4)C[C@H]3O2)CC1 | -107%
96 | O=C(C[C@@H]1COC[C@H]2CN(CC3CC3)C[C@@H]12)NCc1cccnc1 | 9.21%
97 | O=C(NC1CCC1)[C@@H]1CCO[C@@H]2CCN(C3CCCC3)C[C@@H]21 | 11.4%
98 | c1ccc(CN2CCC3(CC2)CC(Nc2nccs2)CO3)nc1 (stereo not drawn) | -78.2%
99 | CS(=O)(=O)NCc1cncc2c1CCN(CC1CCOC1)C2 (stereo not drawn) | 12.7%
100 | Cc1cc(C)n(CC(=O)NC(Cc2ccsc2)c2ccccn2)c(=O)n1 (stereo not drawn) | -1.91%
101 | O=C(Cc1cccnc1)N1CCC2(CC1)CCN(C1CCOC1)C2 (stereo not drawn) | -2.52%
102 | CC(C)c1nn(C)c(Cl)c1CNC1CCOc2ccccc21 (stereo not drawn) | 53.2%
103 | COCC(=O)N1CCC(c2nc3ccc(-c4ccncc4)cn3n2)CC1 | 10.2%
104 | Cc1cnc(C(=O)N2CCC3(CCN3Cc3ccc(F)cc3)C2)cn1 (stereo not drawn) | -104%
105 | COc1cccc(CN2C[C@@H]3COC[C@]3(COCc3ccccn3)C2)c1 | -88.8%
106 | Cn1cc(CN2C[C@H](N3CCOCC3)[C@@H]3OCCC[C@@H]32)cn1 | 5.02%
107 | Cn1ccc(NC(=O)CN2C[C@@H]3CC[C@H]2CN(S(C)(=O)=O)C3)n1 | -14.2%
108 | CCCS(=O)(=O)N1C[C@H]2CC[C@@H](C1)N(Cc1cscn1)C2=O | 12.8%

From ChEMBL document CHEMBL4513216, “Probing the Open Global Health Chemical Diversity Library for Multistage-Active Starting Points for Next-Generation Antimalarials” (ACS Infect Dis, 2020)
